Bioassay records deposited in PubChem BioAssay by SRMLSC.
This excerpt belongs to a sample that is enriched for hits.
Fibroblast inh: blocks proliferation of human lung fibroblasts. LL 47 human lung fibroblast viability, ATP luminescence; hits give low values. viability, % at 10 µM. 1.1% of 85,000 active;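 active = viability at or below 50% in the single dose screen; inactive = viability above 50%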;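 note: compound exposure lasted 72 h before the ATP readout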
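Test system: LL 47 human lung fibroblasts; Quantity: 1,150 cells/well; Buffer or medium: IMEM plus 15% FBS; Dosing: tenfold compound dosing solution, DMSO at 0.1%; Timing: overnight cell rest, 72 h compound treatment at 37 °C; Detection: ATP-based CellTiter-Glo luminescent readout; Read-out basis: viability percentage against median untreated-cell control; Controls: cell-only wells, no compound.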
H69AR growth 86K: growth inhibitors of human H69AR lung tumor cells; H69AR lung tumor viability, ATP luminescence, 72 h; hits give low values; viability, % at 10 µM; 6% of 85,000 active; AID 598;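 active = viability at or below 40%; inactive = viability above 40%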;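 note: multidrug resistant small cell line overexpressing MRP-1 efflux transporter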
HUVEC inhibit: inhibitors of human endothelial cell proliferation. 1.1% of 86,000 active. viability, % at 10 µM (by protocol). AID 648. HUVEC proliferation, CellTiter-Glo luminescence, 72 h; hits give low values;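 active = viability at or below 30%; inactive = viability above 30%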
HCT116 bCat-KO: beta-catenin-lacking colon tumor cell growth suppression. viability, % at 10 µM. 1.5% of 140,000 active. HCT116 beta-catenin knockout viability, CellTiter-Glo, 60 h; hits give low values;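 active = viability at or under a set limit, the compound median less 4 SD, cut at about 6% in these data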
HCT116 PTEN-null: suppresses growth of cells with PTEN deletion; AID 827; viability, % at 10 µM; HCT116 PTEN-null viability, CellTiter-Glo, 60 h; hits give low values; 1.2% of 140,000 active;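 active = viability at or below a set limit, 4 SD under the median of all tested compounds, cut at about 3.7% in these data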;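 note: PTEN knockout HCT116 line with beta catenin targeted HCT116 as companion control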
Numbers stand for hits; n = inactive; x = no result given.

SMILES | Fibroblast inh | H69AR growth 86K | HUVEC inhibit | HCT116 bCat-KO | HCT116 PTEN-null
O=C(CNC(=O)C1COc2ccccc2O1)N/N=C/c1ccc(O)cc1O (stereo not drawn) | x | x | x | n | n
O=C1C(Cl)=C(Nc2ccccc2O)C(=O)N1c1ccccc1 | n | 39.4 | n | n | n
c1ccc(-c2noc(-c3cccc4ccccc34)n2)nc1 | n | 38 | n | n | n
CCOC(=O)C1=C(O)c2ccccc2C(=O)/C1=C\c1ccc(CC)cc1 | x | x | x | n | n
COc1ccc(/C(O)=C2\C(=O)C(=O)N(c3cc(C)on3)C2c2cccc(OC)c2OC)cc1C (stereo not drawn) | n | n | n | n | n
COCCOC(=O)c1[nH]c2c(c1C)C(=O)CC(c1ccco1)C2 (stereo not drawn) | n | 26.1 | n | n | n
O=C(CCCc1nc2ccccc2s1)Nc1nccs1 | n | n | n | n | n
COc1ccc(-c2cc(-c3ccccc3)c(C#N)c(S(C)(=O)=O)n2)cc1 | n | 3.6 | 26.0 | 1.1 | 0.9
CCc1cccc(CC)c1NC(=O)/C(C#N)=C/c1ccccc1C(F)(F)F | x | x | x | 1.5 | 1.8
COc1cccc(C2(CSc3nnc(-c4cc(OC)c(OC)c(OC)c4)o3)OCCO2)c1 | x | x | x | n | n
CC(=O)N1CCN(Cc2ccc(Br)s2)CC1 | n | n | n | n | n
C[C@@H]1NC(=O)c2cc([N+](=O)[O-])cc(I)c2OCC[C@@H](C(=O)NC(CC(=O)O)C(N)=O)NC(=O)[C@H](CC(N)=O)NC1=O (stereo partly drawn) | x | x | x | n | n
O=C(NCCCN1CCOCC1)c1ccc(Sc2cccc(Cl)c2)c([N+](=O)[O-])c1 | x | x | x | n | n
O=C(CN1C(=O)c2ccccc2C1=O)Nc1ccccc1C(=O)N1CCCC1 | n | n | n | n | n
O=C(CSc1ncnc2c1cnn2Cc1ccccc1)Nc1ccc2c(c1)OCCO2 | n | 34 | n | n | n
COc1cc(C(=O)Nc2ccc(Br)cc2C(=O)c2cc(OC)c(OC)c(OC)c2)cc(OC)c1OC | x | x | x | n | n
COC(=O)c1cc(=O)n(Cc2ccco2)c(=Nc2ccc(F)c(Cl)c2)s1 | 7.9 | 1.5 | 3.1 | 1.6 | n
CCOc1ccc2nc(N3CCC(C(=O)N4CCN(c5ncccn5)CC4)CC3)sc2c1 | n | 38 | n | x | x
O=C(Nc1ccc(Cl)cc1)Nc1nc(-c2sccc2Br)cs1 | x | x | x | 3.8 | n
Oc1cccc2ccc(Nc3ccccn3)nc12 | n | 0.6 | 2.6 | 1.8 | 1.7
CC(=O)NS(=O)(=O)c1ccc(N=c2ssc3c2-c2ccc(C)cc2NC3(C)C)cc1 | x | x | x | n | n
COc1ccc(-c2csc3nc(-c4ccc(C)cc4)oc(=O)c23)cc1OC | x | x | x | 1.7 | 1.8
COC(=O)c1cc(OC)c(OC)cc1NC(=O)C(C)c1ccc([N+](=O)[O-])cc1 (stereo not drawn) | x | x | x | n | n
CCN(CC)CCNc1ccc(CO)c2sc3ccccc3c(=O)c12 | x | x | x | 1.9 | 1.9
O=C(/C=C/c1ccco1)NC(=S)Nc1ccc(O)c(-c2nc3ccccc3s2)c1 | x | x | x | 2.2 | n
SMILES | Fibroblast inh | H69AR growth 86K | HUVEC inhibit | HCT116 bCat-KO | HCT116 PTEN-null
Cc1ccc(Sc2ccc([N+](=O)[O-])cc2[N+](=O)[O-])nc1 | x | x | x | n | n
O=C(CN1CCN(c2nc(-c3ccc(F)cc3)cs2)CC1)Nc1ccc2c(c1)OCO2 | n | 40.0 | n | n | n
CCOC(=O)c1cc2c(N)c(C(=O)c3cc(C#N)c(SC)nc3C)sc2nc1C | x | 16.1 | n | n | n
CC(C)Oc1cccc(-c2cc(C(=O)N3CCN(c4ncccn4)CC3)c3ccccc3n2)c1 | n | 15 | n | n | n
c1ccc(-c2nc(N3CCN(c4ccccc4)CC3)nc(-n3ccnc3)n2)cc1 | n | n | n | n | n
CSCCC(NC(=O)c1cc([N+](=O)[O-])ccc1Cl)C(=O)O (stereo not drawn) | x | x | x | n | n
CCc1nc(SCC(=O)N2CCCc3ccccc32)c2oc3ccccc3c2n1 | n | n | n | n | n
COc1ccc(-c2nnc3c4ccccc4c(C)nn23)cc1 | n | 32 | n | n | n
C=CCNc1nc(N(c2ccccc2)c2ccccc2)nc(-n2ccnc2)n1 | n | n | n | n | n
COC(=O)c1cc(C(=O)OC)cc(-n2c(C)cc(C(=O)COC(=O)CNS(=O)(=O)c3ccc(C)cc3)c2C)c1 | x | x | x | n | n
CC(C)c1ccc(N(CC(=O)Nc2ccc(S(=O)(=O)N3CCOCC3)cc2)S(C)(=O)=O)cc1 | n | 30 | n | n | n
Cc1cc(C)cc(NC(=O)CSc2nc3c(c(=O)[nH]2)CN(Cc2ccc(F)cc2)CC3)c1 | x | x | x | n | n
Cc1ccc(S(=O)(=O)Oc2ccc(/C=C(/NC(=O)c3ccccc3)C(=O)Nc3ccccc3)cc2)cc1 | n | 32.0 | n | n | n
Cc1ccccc1C(=O)Nc1ccc(N2CCOCC2)nc1 | x | x | x | n | n
CCOC(=O)/C=C/C(=O)Nc1cccc([N+](=O)[O-])c1 | x | x | x | n | n
CC(Sc1ccc(Cl)cc1)C(=O)Nc1ccc2c(c1)OCO2 (stereo not drawn) | n | n | n | n | n
CCN(CC)S(=O)(=O)c1ccc(-c2nnc(SCc3nnc(-c4ccc(C)cc4)o3)o2)cc1 | n | 3.3 | n | n | n
CCCCN=C(C)c1c(O)c2ccccc2oc1=O | x | n | n | n | n
CC(O)CN1C(=O)C(CC(=O)Nc2ccc(Cl)cc2)SC1=Nc1ccccc1 (stereo not drawn) | n | 39 | n | n | n
Cc1cc(C)n(C(=O)CNc2ccc(C)c(C)c2)n1 | n | n | n | 0.9 | 1.4
COCc1cc(=O)[nH]c(Nc2nc3ccc(C)cc3o2)n1 | 5.2 | 21.4 | n | n | n
COc1cc(/C=N/Nc2snc(SC)c2C#N)cc(OC)c1OC | n | 24 | n | n | n
CCOC(=O)Cc1nnc(Nc2ccc(C)cc2C)c2ccccc12 | x | x | x | n | n
CCOC(=O)N1CCN(c2c(NCc3ccc(Cl)cc3)c(=O)c2=O)CC1 | n | n | n | n | n
COc1ccc(C2=NOC(C(=O)NCc3ccc(F)cc3)C2)cc1OC (stereo not drawn) | 46 | 28 | n | n | n
SMILES | Fibroblast inh | H69AR growth 86K | HUVEC inhibit | HCT116 bCat-KO | HCT116 PTEN-null
COC(=O)\C(C(C)=O)=C(/C=C/C=C/C=C/N(C)C)N(C)C | n | n | n | n | n
O=C(NCc1ccco1)c1nc2c(nnn2Cc2ccccc2Cl)c(=O)[nH]1 | 31 | 25 | 14 | n | n
C/C(=C1/C(=O)N(c2ccc([N+](=O)[O-])cc2)N=C1c1ccccc1)N(C)C | x | x | x | 3.3 | 2.2
O=C(CSc1nnc2scc(-c3ccccc3)n12)Nc1nsc(-c2ccccc2)n1 | n | 38 | n | n | n
Cc1cccc2nc(CSc3nnc4ccccn34)cn12 | n | n | n | n | n
Cc1ccc(S(=O)(=O)CC#CCOC(=O)c2ccc([N+](=O)[O-])cc2)cc1 | 42.6 | 1.6 | n | n | n
O=C(CSc1ccc2nnc(-c3ccc(Cl)cc3)n2n1)N1CCN(c2ccccc2)CC1 | n | n | n | x | x
O=C(Nc1ccc2nn(-c3ccccc3)nc2c1)c1ccc2c(c1)OCCO2 | x | n | n | n | n
COc1ccc(C(C[N+](=O)[O-])c2c(C)[nH]c3ccccc23)cc1OC (stereo not drawn) | x | x | x | n | n
Cc1ccc(NC(=O)CC(O)(C(F)(F)F)C(F)(F)F)cc1 | n | 22 | n | n | n
Cc1cc(NC(=O)c2ccc3nc(-c4ccccc4)c(-c4ccccc4)nc3c2)no1 | 17.6 | 16.2 | n | n | n
